# Screening data as filed in PubChem.
# T cruzi repl – T. cruzi replication inhibition. T. cruzi beta-gal in NIH3T3, luminescence, 90 h. inhibition, % (concentration not given with the values). 1.4% of 300,000 active. AID 1885;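 active = mean inhibition across valid replicates above about 55%, limit read from the data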;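 also: signal also drops with host cell toxicity which is not excluded here; 0% = plate median of DMSO wells and 100% = zero luminescence signal; higher percent means less beta-gal luminescence so fewer parasites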
#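 Assay system: NIH/3T3 fibroblasts plus reporter T. cruzi. Amount: NIH/3T3 cells, 5,000 per well. Buffer or medium: DMEM, 2% fetal bovine serum. Doses: compound pinned at 50 nL/well, DMSO. Schedule: ≥90 h infection period, 3 h prior cell attachment. Signal: luminescent β-galactosidase signal after 60 min lysis. Read-out: parasite load inhibition, %.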
# SUMO Mot1 rescue – SUMOylation pathway inhibition by Mot1-301 growth rescue | AID 2716 | 1% of 320,000 active | growth rescue, % at 18.8 µM | S. cerevisiae Mot1-301 growth rescue, ATP luminescence, 38.5C; percent above DMSO median, 100 means doubled;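 active = every valid replicate shows activation above 250% relative to neutral control wells; inactive = the rest, any valid replicate at or below 250%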;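 also: OY570 slx delta 5 strain wells were the positive control but not used for scaling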
# Beta apoptosis – beta cell apoptosis inhibition; INS-1E cytokine-induced death, ATP luminescence, 48 h; percent of positive-control rescue, neutral wells zero; protection from apoptosis, % (test concentration not listed); 0.8% of 300,000 active; AID 435005;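 active = Every replicate reaches about 75%, or at least half do and their mean reaches it too, limit read from the data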;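 also: 0% = cytokine-treated negative control wells and 100% = positive control rescue; higher means more ATP so stronger rescue from cytokine killing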
# WT yeast gro inh – growth inhibition of WT yeast, mitochondrial fusion screen. inhibition, % at 10 µM. mitochondrial fusion phenotypic screen, WT strain. 2.1% of 190,000 active; in the data active = inhibition above about 58%; tested in S. cerevisiae
# CSC inhib – blocks cancer stem cells. 1.1% of 300,000 active. cancer stem cell-like cells viability, luminescence. AID 2717. inhibition, % at 7.5 µM; in the data active = inhibition above about 75%; tested in HMLE shEcad cells
# Efflux pump inh – inhibitors of Candida antifungal efflux pumps expressed in yeast | S. cerevisiae Candida pump triplex, Nile Red efflux | inhibition, % at 10 µM | 0.44% of 330,000 active | AID 485275;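 active = plate passing quality check with inhibition over a set limit, or well fluorescence over plate mean plus 4 SD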;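 also: Nile Red retained in pooled yeast measured as flow cytometry median fluorescence; 0% = buffer negative control and 100% = Enniatin B positive control; higher means more Nile Red kept so more efflux inhibition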
# * hit, by the source's call; · = not tested or not shown; + = active, no number. Rows were chosen to be rich in hits. Some 4.8% of all compounds tested hit in one or more screens of this group.
SMILES,T cruzi repl,SUMO Mot1 rescue,Beta apoptosis,WT yeast gro inh,CSC inhib,Efflux pump inh
Cc1cc(C)c2c(N)c(-c3nnc(SCc4ccc(Cl)cc4)n3C)sc2n1,12,172,-2,·,7,0
CCOC(=O)C(NC(=O)c1ccc(OC)cc1)(N1CCOCC1)C(F)(F)F (stereo unspecified),-17,-7,-4,-5,-5,0
NNC(=S)NCc1ccc2c(c1)OCO2,-6,-11,-4,8,-8,0
O=C(Nc1ccc(N2CCN(C(=O)c3cccs3)CC2)cc1)c1ccc([N+](=O)[O-])o1,36,15,-10,·,100*,0
Cn1c(=O)c2sccc2n2c(CCCC(=O)Nc3ccc(F)cc3F)nnc12,-8,143,2,·,-8,0
Cc1ccc(Nc2cc(C)c3c(O)cccc3n2)cc1C,66*,53,23,·,40,0
COc1cc(CN2CCCCC2C(=O)Nc2ccc(Oc3ccccc3)nc2)ccc1O (stereo unspecified),12,-4,·,·,-2,0
O=[N+]([O-])c1cc2c(c(CSc3nnc4ccccn34)c1)OCOC2,-7,14,-6,-8,0,0
COc1cccc(C(=O)Nc2nc(-c3ccc(S(=O)(=O)N4CCOCC4)cc3)cs2)c1,20,255*,7,13,29,0
CCCCn1c(N)c(N(CC)C(=O)c2c(CC)noc2C)c(=O)[nH]c1=O,-6,4,-9,·,-5,0
CC1(c2ccc(Cl)cc2Cl)OCC(Cn2ccnc2)O1 (stereo unspecified),3,-3,-9,73*,11,0
Cc1ccc(OCCC(=O)N(CC(=O)Nc2ccccc2C(F)(F)F)Cc2ccco2)cc1,-9,-3,-5,·,2,0
c1ccc2c(-c3cc(C4CCNCC4)[nH]n3)cccc2c1,23,-17,5,7,22,0
CC(C)c1ccc(CNC(=O)C(=O)NCCCn2ccnc2)cc1,-3,-6,-4,-11,12,0
CCCCOc1ccc(-c2cc(C(=O)NNC(=S)NCC)c3ccccc3n2)cc1,-19,-17,80*,53,100*,0
CCc1ccc(-c2nc(CS(=O)CC(=O)NCCCN3CCOCC3)c(C)o2)cc1 (stereo unspecified),18,2,-7,·,7,0
CCC1=NN(C(=O)c2ccc(Cl)cc2)C(O)(c2ccc(C)cc2)C1 (stereo unspecified),4,45,5,·,99*,0
Oc1c(C(c2ccccc2Cl)N2CCCC2)ccc2cccnc12 (stereo unspecified),84*,-3,92*,2,-8,0
COc1ccc(C(=O)/C=C2/C(=O)Nc3ccccc32)c(OC)c1,9,258,-5,·,75*,0
CN1CCN(C(=S)c2cn(Cc3ccccc3F)c3ccccc23)CC1,3,·,-3,4,11,0
O=S1(=O)N=C(Nc2ccc(N3CCOCC3)cc2)c2ccccc21,-5,5,-1,-3,0,0
COC(=O)CNc1nc(-c2cccnc2)nc2ccccc12,·,116,-8,5,17,0
Cc1ccc(S(=O)(=O)CC(=O)Nc2nc(-c3ccccc3)cs2)cc1,-8,3,-4,61*,8,0
CC(C)N1CCN(Cc2ccc(-c3ccccc3Cl)o2)CC1CCO (stereo unspecified),64*,37,-2,15,33,0
COC(=O)c1ccccc1Nc1ccccc1,-4,-12,1,-6,4,0
SMILES,T cruzi repl,SUMO Mot1 rescue,Beta apoptosis,WT yeast gro inh,CSC inhib,Efflux pump inh
Cc1ccc(-c2c[n+]3c(n2-c2ccccc2)CCC3)cc1,55*,99,100*,·,-15,0
O=C(COc1cc(Cl)ccc1Cl)Nc1nnc(C2CC2)s1,-10,369,-6,·,2,0
Cc1ccc(-c2csc3ncnc(-n4cnc5ccccc54)c23)cc1,-29,-8,-2,26,77*,0
C/C(=N\NC(=S)NCc1ccccc1)c1ccc(C(C)(C)C)cc1,40,3,26,63*,24,0
Cc1nnc(SCC(=O)Nc2ccccc2F)n1-c1ccc(F)cc1,2,-1,2,·,5,0
O=C(NC(=S)Nc1cccc(Cl)c1N1CCCCC1)c1ccco1,28,0,8,9,77*,0
Cc1cc(C)c(N)c(C(=O)O)c1,-25,-7,0,·,8,0
CN1CCN(C2Cc3cc(F)ccc3Sc3ccc(Cl)cc32)CC1 (stereo unspecified),34,-7,13,·,-11,0
COc1cc(C(=O)Nc2ccc3c(c2)N(C(=O)CCN(C)C)c2ccccc2CC3)cc(OC)c1OC,79*,13,1,-15,-2,0
COC(=O)CSc1nnc(CNC(=O)c2ccc(OC)c(OC)c2)n1C,11,-11,-4,-2,-9,0
C#CCn1cnc2c(cnn2-c2ccc(C)c(C)c2)c1=O,-11,37,0,60*,6,0
Brc1cccc(OCCN2CCCCC2)c1,9,6,-2,-8,7,0
Cc1ccc(/C=N/NC(=O)CN2CCN(S(=O)(=O)c3ccc(Br)cc3)CC2)s1,-17,0,-3,4,26,-9
COc1ccc(CNC(=O)Cn2nc(Cc3cccnc3)c3ccccc3c2=O)cc1,1,439*,2,-5,·,0
COc1ccc(C(=O)Nc2ccc(S(=O)(=O)N(C)c3ccccc3)cc2)cc1,6,35,·,·,5,0
O=C1/C(=C\c2cc(Cl)c(O)c(Cl)c2)SC(=S)N1Cc1ccccc1,3,10,9,·,104*,1
Cc1csc(CNc2ncnc3ccc(-c4cccnc4)cc23)c1,·,-7,1,·,·,0
CCCN(CC(=O)Nc1cc(Cl)cc(Cl)c1)CC(=O)Nc1ccc(F)c(F)c1F,49,-13,-9,73*,·,0
CCOc1ccccc1CNC(=O)C1CCC(=O)N1C(C)C (stereo unspecified),-1,-17,-2,-22,-2,0
COCCNC(=O)C(c1ccncc1)N(C(=O)c1sc(C)nc1C)c1cccc(C)c1 (stereo unspecified),2,+,4,-5,10,0
Clc1ccc(Nc2nc(-c3ccncc3)cs2)cc1,57*,·,-2,·,·,0
Cc1nc(NC(=O)COC(=O)CCS(=O)(=O)c2ccccc2Cl)c(Cl)cc1Cl,-33,26,-11,61*,-10,0
CC(C)c1ccc(NC(=O)C(c2ccccc2)N2CC(=O)Nc3ccccc32)cc1 (stereo unspecified),5,-1,5,11,5,0
CCCn1c(=O)n(C)c(=O)c2c(SCC(=O)NC34CC5CC(CC(C5)C3)C4)nc(CC(C)C)nc21,69*,-26,-1,21,-2,0
O=C1C=C(Nc2ccccc2)c2ccccc2C1=O,-17,·,·,74*,·,·
